The Ki is the dissociation constant of the complex between target and ligand, obtained from inhibition or displacement.

These results are taken from ChEMBL document CHEMBL1135969, “Discovery of an opioid kappa receptor selective pure antagonist from a library of N-substituted 4beta-methyl-5-(3-hydroxyphenyl)morphans” (J Med Chem, 2002).

For test [1], the target named is Opioid receptors; delta & kappa (Homo sapiens) (UniProt P41145+P41143). Put plainly: Selectivity ratio of Ki at delta opioid receptor to Ki at kappa opioid receptor. The class given is protein assay.
In test [2] the target is Opioid receptors; mu & delta (Homo sapiens) (UniProt P41143+P35372). Put plainly: Selectivity ratio of Ki at mu opioid receptor to Ki at kappa opioid receptor. The class given is protein assay.
In test [3] the target is Delta-type opioid receptor (Rattus norvegicus, UniProt P33533). Put plainly: Ability to displace [3H]DADLE from Opioid receptor delta 1 of rat brain. The format is tissue-based. In a few lines:
(§1)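 Radioligand displacement binding giving Ki values. Rat brain tissue was used for the μ site (tritiated μ-selective ligand) and the δ site ([3H]DADLE, δ-selective). Guinea pig brain tissue was used for the κ site ([3H]U69,593, a κ-selective agonist).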

Test [4] has as its target Kappa-type opioid receptor (Cavia porcellus, UniProt P41144). The test is described as follows: Ability to displace [3H]U-69593 from Opioid receptor kappa 1 of guinea pig brain. In a few lines:
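Competitive radioligand binding in guinea pig brain tissue, using tritiated U69,593, a κ-selective agonist, as the displaced ligand. Affinity is reported as Ki.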

A further test addresses Mu-type opioid receptor (Rattus norvegicus, UniProt P33535). Put plainly: Ability to displace [3H]DAMGO from Opioid receptor mu 1 of rat brain. The class given is tissue-based. In a few lines: as §1
The target of test [5] is Mu-type opioid receptor (Homo sapiens) (UniProt P35372). Particulars: CHO.
Test [6] concerns the target Delta-type opioid receptor (Homo sapiens) (UniProt P41143). The settings on record: CHO.
Test [7] addresses Kappa-type opioid receptor (Homo sapiens) (UniProt P41145). The settings on record: CHO.

Delta-type opioid receptor, sequence (P33533 whole entry): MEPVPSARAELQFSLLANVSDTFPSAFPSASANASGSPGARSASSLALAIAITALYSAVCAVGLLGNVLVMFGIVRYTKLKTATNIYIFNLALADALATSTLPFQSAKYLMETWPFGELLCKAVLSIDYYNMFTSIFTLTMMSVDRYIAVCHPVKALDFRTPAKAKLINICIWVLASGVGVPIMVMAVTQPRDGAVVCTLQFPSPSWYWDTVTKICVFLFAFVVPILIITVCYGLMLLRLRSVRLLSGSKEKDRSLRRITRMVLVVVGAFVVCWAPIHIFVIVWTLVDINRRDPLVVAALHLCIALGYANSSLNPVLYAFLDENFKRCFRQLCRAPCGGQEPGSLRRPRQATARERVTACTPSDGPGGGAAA
Opioid receptors; delta & kappa (Homo sapiens), sequence (P41143 whole entry, looked up): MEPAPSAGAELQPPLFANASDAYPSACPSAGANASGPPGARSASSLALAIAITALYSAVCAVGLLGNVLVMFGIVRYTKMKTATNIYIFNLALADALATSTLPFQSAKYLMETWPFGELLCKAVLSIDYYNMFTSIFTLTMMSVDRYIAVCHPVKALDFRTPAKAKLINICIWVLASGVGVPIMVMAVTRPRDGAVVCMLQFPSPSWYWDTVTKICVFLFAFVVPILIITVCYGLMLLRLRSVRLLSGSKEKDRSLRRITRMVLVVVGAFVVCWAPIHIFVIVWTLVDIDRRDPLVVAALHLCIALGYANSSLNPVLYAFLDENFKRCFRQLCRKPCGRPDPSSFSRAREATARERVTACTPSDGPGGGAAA
Opioid receptors; delta & kappa (Homo sapiens), sequence (P41145 whole entry, looked up): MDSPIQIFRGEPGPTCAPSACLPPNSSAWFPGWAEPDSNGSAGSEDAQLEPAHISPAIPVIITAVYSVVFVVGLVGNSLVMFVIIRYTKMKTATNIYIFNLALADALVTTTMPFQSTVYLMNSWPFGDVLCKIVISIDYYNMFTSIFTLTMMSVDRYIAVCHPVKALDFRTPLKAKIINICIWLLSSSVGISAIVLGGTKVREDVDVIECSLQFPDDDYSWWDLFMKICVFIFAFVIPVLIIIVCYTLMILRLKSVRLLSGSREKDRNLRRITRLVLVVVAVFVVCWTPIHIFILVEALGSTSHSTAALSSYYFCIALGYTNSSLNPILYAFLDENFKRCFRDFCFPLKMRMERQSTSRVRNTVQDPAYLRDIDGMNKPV
Mu-type opioid receptor, sequence (P33535 whole entry): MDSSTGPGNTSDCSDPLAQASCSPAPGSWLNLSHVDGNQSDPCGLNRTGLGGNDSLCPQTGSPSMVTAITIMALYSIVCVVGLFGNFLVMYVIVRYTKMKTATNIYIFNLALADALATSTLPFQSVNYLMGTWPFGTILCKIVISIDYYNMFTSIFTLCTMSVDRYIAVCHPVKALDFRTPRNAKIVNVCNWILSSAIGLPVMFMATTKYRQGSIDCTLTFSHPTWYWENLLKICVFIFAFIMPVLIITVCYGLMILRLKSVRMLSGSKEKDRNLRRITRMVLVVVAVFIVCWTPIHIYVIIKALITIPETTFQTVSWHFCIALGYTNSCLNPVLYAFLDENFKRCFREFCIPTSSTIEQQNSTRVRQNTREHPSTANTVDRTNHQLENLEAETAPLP
Opioid receptors; mu & delta (Homo sapiens), sequence (P35372 whole entry, looked up): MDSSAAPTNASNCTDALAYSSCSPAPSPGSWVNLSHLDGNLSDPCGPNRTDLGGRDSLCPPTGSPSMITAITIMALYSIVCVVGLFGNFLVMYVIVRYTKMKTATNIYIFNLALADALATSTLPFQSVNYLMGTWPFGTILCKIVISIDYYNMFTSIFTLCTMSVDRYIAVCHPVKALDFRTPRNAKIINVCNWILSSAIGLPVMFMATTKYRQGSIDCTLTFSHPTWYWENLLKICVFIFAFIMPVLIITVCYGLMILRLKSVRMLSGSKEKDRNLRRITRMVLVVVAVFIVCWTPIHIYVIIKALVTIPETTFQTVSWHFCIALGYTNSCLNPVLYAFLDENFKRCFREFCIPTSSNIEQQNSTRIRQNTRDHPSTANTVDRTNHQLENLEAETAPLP
Opioid receptors; mu & delta (Homo sapiens), sequence (P41143 whole entry, looked up): as the sequence (P41143 whole entry, looked up) above
Kappa-type opioid receptor, sequence (P41144 whole entry): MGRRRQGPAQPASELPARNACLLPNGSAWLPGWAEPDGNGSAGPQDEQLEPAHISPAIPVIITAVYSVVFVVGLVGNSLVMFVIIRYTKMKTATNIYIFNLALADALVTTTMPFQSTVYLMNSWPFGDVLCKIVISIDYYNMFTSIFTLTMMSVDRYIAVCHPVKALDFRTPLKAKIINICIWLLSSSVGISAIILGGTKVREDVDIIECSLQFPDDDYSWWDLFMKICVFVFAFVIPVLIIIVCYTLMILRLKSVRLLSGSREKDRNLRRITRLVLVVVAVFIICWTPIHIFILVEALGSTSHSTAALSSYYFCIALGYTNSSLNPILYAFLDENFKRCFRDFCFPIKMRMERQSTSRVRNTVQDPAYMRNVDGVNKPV
Delta-type opioid receptor (Homo sapiens), sequence (P41143 whole entry): as the sequence (P41143 whole entry, looked up) above
Kappa-type opioid receptor (Homo sapiens), sequence (P41145 whole entry): as the sequence (P41145 whole entry, looked up) above
Mu-type opioid receptor (Homo sapiens), sequence (P35372 whole entry): as the sequence (P35372 whole entry, looked up) above

As for `CC1CN(CCCc2ccccc2)C2C[C@H](N)CC1(c1cccc(O)c1)C2` (single isomer, unassigned; (+)) [listing 1 of 2 here], the Ratio turned out to be 0.27 in test [1] and 0.23 in test [2].
Take `CC1CN(CCCc2ccccc2)C2C[C@H](N)CC1(c1cccc(O)c1)C2` (single isomer, unassigned; (-)) [listing 1 of 2 here]: the Ratio in test [1] was determined as 0.1; in test [2], 0.03.
Regarding `CC1CN(CCCc2ccccc2)C2C[C@H](N)CC1(c1cccc(O)c1)C2` (single isomer, unassigned; (+)) [listing 2 of 2 here], the Ki in test [3] turned out to be 246 nM; in test [4], 893 nM; on Mu-type opioid receptor, 207 nM.
For the compound `Oc1ccc2c3c1O[C@H]1c4[nH]c5c(c4C[C@@]4(O)[C@@H](C2)N(CC2CC2)CC[C@]314)C[C@@]1(O)[C@H]2Cc3ccc(O)c4c3[C@@]1(CCN2CC1CC1)[C@H]5O4`, the Ke in test [5] came to 19 nM; in test [6], 4.6 nM; in test [7] it was 0.04 nM.
Take `CC1CN(CCCc2ccccc2)C2C[C@H](N)CC1(c1cccc(O)c1)C2` (single isomer, unassigned; (-)) [listing 2 of 2 here]: the Ki in test [3] is 14.7 nM; in test [4], 122 nM; at Mu-type opioid receptor, 3.3 nM.
